Bioassay records from PubChem BioAssay.
PostGolgi ctrl: growth of the yeast control strain, post-Golgi counter-screen | efflux-deficient yeast background strain, growth absorbance A615, 16 h | inhibition, % at 10 µM | 5% of 98,000 active | AID 738
Ecoli tolC: growth inhibitors of E. coli BW25113 tolC mutant; OD615; growth inhibition, % at 10 µM (by protocol); 2.2% of 65,000 active;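 active means growth inhibition at or above a cutoff equal to the mean over every tested compound plus 3 SD, cut at about 60% in these data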;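 further: growth measured after 20 h incubation at 37 °C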
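Signal: optical density read at 615 nm; Assay system: E. coli ΔtolC::kan strain BW25113; Times: 20 h incubation with compound, 37 °C; Dosing: 10 µM final, single dose.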
Her2 expr inh: Her2 kinase expression inhibition. SKBR-3 HER2 protein level, AlphaScreen, 18-24 h; active compounds read low. 0.69% of 65,000 active. P04626. HER2 level % of control, % at 10 µM;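 active means HER2 level under 5% of the carrier-only control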;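 further: lower value means stronger loss of Her2 protein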
Ecoli WT expand: blocks growth of wild type E. coli BW25113 | OD600 absorbance | growth inhibition, % at 100 µM | 0.15% of 98,000 active;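 active means growth inhibition above about 50% at one test dose, limit read from the data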;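 further: growth measured after 20 h incubation at 37 °C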
PostGolgi yeast: growth inhibition of a yeast mutant, post-Golgi transport screen; post-Golgi transport phenotypic cell assay; inhibition, % at 10 µM; 0.9% of 98,000 active;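 further: yeast cells grown in 1536-well plates; yeast grown about 18 h at 30C before absorbance read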
Numbers stand for hits; - = inactive; . = no result shown. Compounds with a hit are over-represented: about 6.6% of the library has one in this group of screens. Unless noted, no stated cut-off is given here; in the data, active means inhibition above about 30%; inactive means the rest.

SMILES | PostGolgi ctrl | Ecoli tolC | Her2 expr inh | Ecoli WT expand | PostGolgi yeast
O=C(Nc1cccc(-c2cn3ccsc3n2)c1)c1ccccc1 | - | - | - | - | -
CCCNc1nc(N2CCOCC2)nc(N2CCOCC2)n1 | - | - | - | - | -
Cc1cccc(C)c1NC(=O)N1CCC(n2c(=O)[nH]c3ccccc32)CC1 | 33 | . | . | - | -
COc1ccc(-n2nnnc2SCC(=O)c2cc3ccccc3o2)cc1 | 35.1 | - | - | - | -
Cc1cc2nc(C3CCN(CC4COc5ccccc5O4)CC3)[nH]c2cc1C (configuration not stated) | 34 | - | - | - | 41
COc1ccc(S(=O)(=O)NCCSCc2ccccc2C)cc1Br | 36 | . | . | - | -
CCOC(=O)c1[nH]c(COC(=O)C2CC(=O)N(Cc3ccccc3)C2)c(C(=O)OCC)c1C (configuration not stated) | - | - | - | - | -
CC(C)C(C(=O)NCc1ccco1)N(C(=O)CNS(=O)(=O)c1ccc(Cl)cc1)C1CCCC1 (configuration not stated) | - | 72.7 | - | - | -
CCCN=C(C)c1c(-c2ccccc2)[nH]n(-c2nc3ccccc3s2)c1=O | 32 | . | . | - | -
Cc1ccccc1NC(=O)c1c(-c2ccccc2)noc1C | - | - | - | - | -
O=C1OC(OC2CCCCC2)(c2ccccc2)c2ccccc21 (configuration not stated) | 39 | . | . | - | -
Cc1ccc(C)c(C(=O)Cn2ncc(Cl)c(Cl)c2=O)c1 | - | . | . | - | -
O=C(C(c1ccccc1)c1ccccc1)N1CCN(Cc2ccc(Br)cc2)CC1 | 51.0 | . | . | - | -
Cn1c(=O)[nH]c(=O)c2c1nc(N1CCCCCC1)n2CCCSc1nc2ccccc2o1 | - | - | - | - | -
Cc1ccc(C)c(-n2nnnc2Sc2nnnn2-c2ccccc2)c1 | - | - | -11.2 | - | -
COc1ccc(C2c3sc(=O)[nH]c3SC3C4CCC(C4)C23)cc1 (configuration not stated) | - | 100 | - | - | -
COc1cc(OC)c(OC)cc1/C=N/N(C)c1ccccc1 | 45 | . | . | - | -
CC(Oc1ccc(Cl)cc1Cl)C(=O)Nc1ccncc1 (configuration not stated) | 43.7 | - | - | - | 57.9
COc1cccc(CNCCc2c[nH]c3ccccc23)c1OCc1ccc(F)cc1 | 80.8 | . | . | - | 93.0
O=C(CSc1nc2ccccc2[nH]1)Nc1cc(C(F)(F)F)ccc1N1CCOCC1 | - | 100 | - | - | -
CCCN(CC1CC1)c1nc(N)c2c(N)nc(OC)cc2c1C#N | 35 | . | . | - | -
COc1ccccc1-c1c(C)nn2c(N3CCC(C(N)=O)CC3)cc(C)nc12 | - | . | . | - | -
Cc1[nH]c(=O)[nH]c(=O)c1S(=O)(=O)N1CCN(c2ccccc2F)CC1 | - | . | . | - | -
Clc1ccc(Cn2c(-c3cccnc3Cl)nc3ccccc32)cc1 | - | . | . | - | -
Cc1cc(O)c(C(C[N+](=O)[O-])c2ccc(Cl)cc2)c(=O)o1 (configuration not stated) | - | . | . | - | -
SMILES | PostGolgi ctrl | Ecoli tolC | Her2 expr inh | Ecoli WT expand | PostGolgi yeast
Cc1ccc(-c2cc(C(=O)NCc3cnn(C)c3C)c3cc(Br)ccc3n2)cc1 | 50 | . | . | - | -
Cc1c(Cc2ccccc2)c(=O)oc2c(C)c(OCc3nn[nH]n3)ccc12 | - | - | - | - | 30.8
Cc1csc(C(C#N)C(=O)c2ccc(S(=O)(=O)N3CCCC3)cc2)n1 (configuration not stated) | - | - | - | - | -
COc1ccccc1NC(=O)Cn1nnc(-c2ccccc2NC(=O)c2cc3ccccc3oc2=O)n1 | - | . | . | - | -
CCCCS(=O)(=O)NC1=NCN(C2CCN(Cc3ccccc3)CC2)CN1 | . | - | - | . | .
CCOC(=O)C1CN(S(=O)(=O)c2ccc(OC)cc2)c2cc(S(=O)(=O)CC)ccc2O1 (configuration not stated) | - | . | . | - | -
O=[N+]([O-])c1ccc(-c2nc3ccc([N+](=O)[O-])cc3[nH]2)cc1 | - | . | . | - | -
O=C(Cc1ccc(F)cc1)Nc1c2c(nn1-c1cccc(Cl)c1)CS(=O)C2 (configuration not stated) | - | - | - | - | -
C=CCOc1ccc(C2C(C(=O)c3ccco3)=C(O)C(=O)N2Cc2cccnc2)cc1 (configuration not stated) | - | - | - | - | -
CC(C)Oc1ccc(/C(O)=C2/C(=O)C(=O)N(CCN(C)C)C2c2ccco2)cc1 (configuration not stated) | - | - | - | - | 41
O=C(NCc1ccccn1)Nc1cccc(NC(=O)NCc2ccccn2)c1 | - | - | - | - | -
Cc1nn(CCCC(=O)Nc2sc3c(c2C#N)CCC3)c(C)c1[N+](=O)[O-] | - | . | . | - | -
Cc1ccc(-c2nnc(SCC(=O)OC(C)C)n2N)cc1 | - | . | . | - | -
Cc1cccc(-n2c(C)nc3c(cnn3-c3ccc(F)cc3)c2=O)c1 | 33 | - | - | - | -
O=C1CCCCCN1CP(=O)(O)CN1CCOCC1 | . | - | - | . | .
CON1C(=O)C(=O)N(OC)C(C)(C)C1C (configuration not stated) | 31 | . | . | - | -
N=c1c2c(n(Cc3ccc(Cl)c(Cl)c3)c3c1CCC3)CCCC2 | - | 100 | - | - | -
CCN1CCCC1CNC(=O)Cn1cccc1C(=O)c1ccccc1C (configuration not stated) | - | - | - | - | -
Cc1c(NC(=O)c2cc(-c3cccs3)on2)c(=O)n(-c2ccccc2)n1C | - | - | - | - | -
CSCC[C@H](NC(=O)c1ccc(Cl)c(S(=O)(=O)N2CCCC2)c1)c1nc2ccccc2[nH]1 | - | . | . | - | -
O=C(CN1CCCN(S(=O)(=O)c2ccc(F)cc2)CC1)Nc1ccccc1Br | 41 | - | - | - | -
CCCOC(=O)c1ccc(Oc2c(-c3ccc(O)cc3O)n[nH]c2C)cc1 | 37.7 | 100.0 | - | - | -
CCOc1ccc(Nc2cc(=O)oc3ccccc23)cc1 | 48 | . | . | - | -
Cc1cc(C)n(CCc2nc3c4ccccc4nc(SCc4ccc(C#N)cc4)n3n2)n1 | . | - | - | . | .
CCN(C(=O)COC(=O)c1cc(C)n(-c2ccc(F)cc2)c1C)C1CCS(=O)(=O)C1 (configuration not stated) | - | - | -20.1 | - | -
SMILES | PostGolgi ctrl | Ecoli tolC | Her2 expr inh | Ecoli WT expand | PostGolgi yeast
Cc1ccc(C(=O)N/C(=C\c2cn(-c3ccccc3)nc2-c2ccccc2)C(=O)N2CCOCC2)cc1 | - | . | . | - | -
COc1ccc(S(=O)(=O)NCCSC(C)(C)C)c(Cl)c1Cl | 31 | . | . | - | -
Cc1c(CCOC(=O)C23CC4CC(CC(C)(C4)C2)C3)sc[n+]1Cc1ccccc1 | 34 | . | . | - | -
CCOC(=O)N1CCN(c2nc3ccccc3nc2C(C#N)S(=O)(=O)c2ccc(C)cc2)CC1 (configuration not stated) | - | 76.9 | - | - | -
C/C(N)=C(/C#N)C(=O)CSc1nnc(COc2ccccc2Cl)o1 | - | - | - | - | -
CC(C)(C)NC(=O)C(c1ccco1)N(C(=O)Cn1nnc(-c2ccc(F)cc2)n1)c1ccccc1F (configuration not stated) | 79.2 | 71.0 | - | - | 76.3
CCc1ccc2oc(-c3cc(N)ccc3O)nc2c1 | 52.7 | - | - | - | -
COC(=O)CSc1nc2ncccc2[nH]1 | 34.6 | . | . | - | -
CCCNCC1COc2ccccc2O1 (configuration not stated) | - | . | . | - | -
CCCCn1c(-c2csc3c2CCCC3)n[nH]c1=S | - | . | . | - | -
CC(=O)c1ccc(C(=O)Nc2nnc(-c3ccc(Cl)cc3)o2)cc1 | . | 100 | - | . | .
